Article PMC9290681 (British Journal of Pharmacology, 2020)
Values belong to the compound of their own block, whether it stands above or below them.

Legend:
[1] = target: TRPM3α2_D1064_A_P1065 (TRPM3α2 +1) (Mus musculus, UniProt J9SQF3, INS1087A); test: Whole-cell patch clamp, insertion mutant TRPM3α2 +1; assay type: cell-based; conditions: for block of clotrimazole-evoked currents / block of pregnenolone sulphate-induced currents: isosakuranetin 5 μM, diclofenac 100 μM, primidone 25 μM
[2] = target: TRPM3α1 Δ6b (Mus musculus, UniProt J9SQF3, DEL1071-1076); test: Whole-cell patch clamp, deletion mutant TRPM3α1 Δ6b; assay type: cell-based; conditions: for block of clotrimazole-activated currents: Clt 10 μM, isosakuranetin 5 μM, diclofenac 100 μM, primidone 25 μM
[3] = test system: TRPM3α1 Δ3d; test: Whole-cell patch clamp, deletion mutant TRPM3α1 Δ3d; assay type: cell-based, mouse; conditions: for block of clotrimazole-activated currents: isosakuranetin 5 μM, diclofenac 100 μM, primidone 25 μM
[4] = target: TRPM3α2 (Mus musculus, UniProt J9SQF3); test: Whole-cell patch clamp, HEK293T cells expressing TRPM3α2; assay type: cell-based, murine; conditions: for block of CIM0216-induced currents: isosakuranetin 5 μM, diclofenac 100 μM, primidone 25 μM
[5] = target: T1, TRPM3α1 (Mus musculus, UniProt J9SQF3); test: Whole-cell patch clamp, HEK293T cells expressing TRPM3α1; assay type: cell-based; conditions: for block of CIM0216-induced currents: CIM0216 1 μM, isosakuranetin 5 μM; for block of CIM0216-induced currents / block of clotrimazole-induced currents: diclofenac 100 μM, primidone 25 μM; for block of CIM0216-induced currents / block of clotrimazole-induced currents / whole-cell current increase: ±80 mV; for block of clotrimazole-induced currents: Clt 10 μM; for whole-cell current increase: Nif 50 μM
[6] = target: T1, TRPM3α1; test: Calcium microfluorimetry, HEK293T cells transiently transfected with TRPM3α1; assay type: cell-based; conditions: for intracellular calcium response: PS 40 μM, Nif 50 μM, Clt 10 μM, CIM0216 1 μM, Fura-2; for calcium signal at high agonist concentrations: PS 50, 100 and 200 μM, Nif 100 and 200 μM
[7] = target: TRPM3α1 and TRPM3α2 co-expressed (Mus musculus, UniProt J9SQF3); test: Calcium microfluorimetry, HEK293 cells co-transfected with TRPM3α1 and TRPM3α2; assay type: cell-based; conditions: PS 40 μM, Clt 10 μM; TRPM3α2 cDNA 0.5 μg with TRPM3α1 cDNA 0, 1.5 and 3 μg
[8] = target: TRPM3α1 Δ6a (Mus musculus, UniProt J9SQF3, DEL1065-1070); test: Whole-cell patch clamp, deletion mutant TRPM3α1 Δ6a; assay type: cell-based; conditions: PS 40 μM, n=4
[9] = target: TRPM3α2 D1064_AA_P1065 (TRPM3α2 +2) (Mus musculus, UniProt J9SQF3, INS1087AA); test: Whole-cell patch clamp, insertion mutant TRPM3α2 +2; assay type: cell-based; conditions: PS 40 μM, n=4
[10] = test system: short pore loop TRPM3α variants (α2–α6); assay type: cell-based, mouse; conditions: PS 40 μM, Nif 50 μM; all isoforms α2–α6
Summary of the method: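 HEK293T cells transiently transfected 48 h before imaging were loaded with Fura-2 AM for 20 min at 37°C. Ratios at 340/380 nm excitation were converted to absolute calcium by Grynkiewicz calibration. Response was taken as maximum minus basal during the stimulus. Only cells responding to a final ionomycin challenge were counted. At least three independent coverslips were used.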

[11] = target: T2, short pore loop TRPM3α isoforms (α2–α6) (Mus musculus, UniProt J9SQF3); test: Whole-cell patch clamp, HEK293T cells expressing short pore loop TRPM3α isoforms; assay type: cell-based; conditions: PS 40 μM, Clt 10 μM; ±80 mV
T2 sequence (J9SQF3 852-1200 limits assumed): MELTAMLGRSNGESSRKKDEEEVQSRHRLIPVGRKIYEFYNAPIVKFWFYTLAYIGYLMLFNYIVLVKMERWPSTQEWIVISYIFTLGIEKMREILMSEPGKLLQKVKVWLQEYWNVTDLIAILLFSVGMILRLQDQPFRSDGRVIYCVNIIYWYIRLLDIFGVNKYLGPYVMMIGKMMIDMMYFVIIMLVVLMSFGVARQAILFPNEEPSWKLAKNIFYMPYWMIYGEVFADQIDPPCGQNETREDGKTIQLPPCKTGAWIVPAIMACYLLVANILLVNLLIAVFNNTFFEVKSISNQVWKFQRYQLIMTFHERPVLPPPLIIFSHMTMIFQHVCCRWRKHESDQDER

[12] = target: TRPM3α2 +3 (Mus musculus, UniProt J9SQF3, INS1087AAA); test: Whole-cell patch clamp, insertion mutant TRPM3α2 +3; assay type: cell-based; conditions: PS 40 μM, n=5
[13] = target: TRPM3α2 +4 (Mus musculus, UniProt J9SQF3, INS1087AAAA); test: Whole-cell patch clamp, insertion mutant TRPM3α2 +4; assay type: cell-based; conditions: PS 40 μM, n=6
[14] = test system: TRPM3α1 Δ3b; test: Whole-cell patch clamp, deletion mutant TRPM3α1 Δ3b; assay type: cell-based, mouse; conditions: n=5
[15] = test system: TRPM3α1 Δ3c; test: Whole-cell patch clamp, deletion mutant TRPM3α1 Δ3c; assay type: cell-based, mouse; conditions: n=5
[16] = test system: TRPM3α1 Δ3a; test: Whole-cell patch clamp, deletion mutant TRPM3α1 Δ3a; assay type: cell-based, mouse; conditions: n=5
[17] = target: TRPM3α1 Δ12 (Mus musculus, UniProt J9SQF3, DEL1065-1076); test: Whole-cell patch clamp, deletion mutant TRPM3α1 Δ12; assay type: cell-based; conditions: PS 40 μM, n=6
[18] = target: TRPM3α2 +5 (Mus musculus, UniProt J9SQF3, INS1087AAAAA); test: Whole-cell patch clamp, insertion mutant TRPM3α2 +5; assay type: cell-based; conditions: PS 40 μM, n=4
[19] = target: TRPM3α1 A1077P (α1 A‐P) (Mus musculus, UniProt J9SQF3, A1077P); test: Whole-cell patch clamp, mutant TRPM3α1 A1077P; assay type: cell-based; conditions: PS 40 μM, n=6

Compound: CC(=O)[C@H]1CC[C@H]2[C@@H]3CC=C4C[C@@H](OS(=O)(=O)[O-])CC[C@]4(C)[C@H]3CC[C@]12C.[Na+] [pregnenolone sulphate, Pregnenolone sulphate sodium salt]
PS +80 mV ΔI density ([1]; PS 40 μM, +80 mV, n=4): 45.2 ± 18.6 pA/pF | PS −80 mV ΔI density ([1]; PS 40 μM, −80 mV, n=4): −2.2 ± 0.6 pA/pF | calcium increase in co-expressing cells versus TRPM3α2 alone [7]: significantly reduced | PS +80 mV ΔI density ([8]; +80 mV): 0.25 ± 0.2 pA/pF | PS −80 mV ΔI density ([8]; −80 mV): −0.05 ± 0.3 pA/pF | PS +80 mV ΔI density ([2]; PS 40 μM, +80 mV, n=5): 0.3 ± 0.1 pA/pF | PS −80 mV ΔI density ([2]; PS 40 μM, −80 mV, n=5): −0.2 ± 0.02 pA/pF | PS +80 mV ΔI density ([9]; +80 mV): 1.2 ± 0.6 pA/pF | PS −80 mV ΔI density ([9]; −80 mV): −0.1 ± 0.2 pA/pF | intracellular calcium response [6]: did not induce any detectable calcium rise | calcium signal at high agonist concentrations [6]: did not induce any detectable calcium signal | intracellular calcium response [10]: robust calcium responses | PS +80 mV ΔI density ([3]; PS 40 μM, +80 mV, n=5): 0.04 ± 0.3 pA/pF | PS −80 mV ΔI density ([3]; PS 40 μM, −80 mV, n=5): 0.01 ± 0.04 pA/pF | whole-cell current increase [11]: robust current increases | PS +80 mV ΔI density ([4]; PS 40 μM, +80 mV, n=11): 38.1 ± 12.9 pA/pF | PS −80 mV ΔI density ([4]; PS 40 μM, −80 mV, n=11): −1.9 ± 0.5 pA/pF | PS +80 mV ΔI density ([12]; +80 mV): 7.8 ± 2.0 pA/pF | PS −80 mV ΔI density ([12]; −80 mV): −1.3 ± 0.4 pA/pF | PS +80 mV ΔI density ([13]; +80 mV): 1.1 ± 0.4 pA/pF | PS −80 mV ΔI density ([13]; −80 mV): −0.3 ± 0.2 pA/pF | inhibition of clotrimazole-activated currents by co-application ([5]; PS 40 μM on Clt 10 μM currents, at +80 mV): 10.5 ± 5.1% | whole-cell current increase ([5]; PS 40 μM): did not evoke any increase in current amplitude | PS +80 mV ΔI density ([5]; PS 40 μM, +80 mV, n=5): −1.0 ± 0.85 pA/pF | PS −80 mV ΔI density ([5]; PS 40 μM, −80 mV, n=5): 0.2 ± 0.1 pA/pF | PS +80 mV ΔI density ([14]; PS 40 μM, +80 mV): −0.5 ± 0.4 pA/pF | PS −80 mV ΔI density ([14]; PS 40 μM, −80 mV): 0.1 ± 0.04 pA/pF | PS +80 mV ΔI density ([15]; PS 40 μM, +80 mV): −0.1 ± 0.1 pA/pF | PS −80 mV ΔI density ([15]; PS 40 μM, −80 mV): 0.2 ± 0.1 pA/pF | PS +80 mV ΔI density ([16]; PS 40 μM, +80 mV): 0.01 ± 0.2 pA/pF | PS −80 mV ΔI density ([16]; PS 40 μM, −80 mV): 0.3 ± 0.3 pA/pF | PS +80 mV ΔI density ([17]; +80 mV): 35.6 ± 13.9 pA/pF | PS −80 mV ΔI density ([17]; −80 mV): −3.8 ± 1.7 pA/pF | PS +80 mV ΔI density ([18]; +80 mV): 1.2 ± 0.6 pA/pF | PS −80 mV ΔI density ([18]; −80 mV): −0.1 ± 0.1 pA/pF | PS +80 mV ΔI density ([19]; +80 mV): −0.4 ± 0.6 pA/pF | PS −80 mV ΔI density ([19]; −80 mV): −0.1 ± 0.3 pA/pF

Compound: COC(=O)C1=C(C)NC(C)=C(C(=O)OC)C1c1ccccc1[N+](=O)[O-] [nifedipine, Nifedipine]
intracellular calcium response [6]: did not induce any detectable calcium rise | calcium signal at high agonist concentrations [6]: did not induce any detectable calcium signal | intracellular calcium response [10]: robust calcium responses | whole-cell current increase ([5]; PS 40 μM): without effect

Compound: Clc1ccccc1C(c1ccccc1)(c1ccccc1)n1ccnc1 [clotrimazole, Clotrimazole]
Clt +80 mV ΔI density ([3]; Clt 10 μM, +80 mV, n=5): 269.2 ± 55.2 pA/pF | Clt −80 mV ΔI density ([3]; Clt 10 μM, −80 mV, n=5): −259.7 ± 53.1 pA/pF | Clt +80 mV ΔI density ([14]; Clt 10 μM, +80 mV): 149.2 ± 21.2 pA/pF | Clt −80 mV ΔI density ([14]; Clt 10 μM, −80 mV): −122.8 ± 13.9 pA/pF | Clt +80 mV ΔI density ([15]; Clt 10 μM, +80 mV): 242.5 ± 17.2 pA/pF | Clt −80 mV ΔI density ([15]; Clt 10 μM, −80 mV): −225.3 ± 13.8 pA/pF | Clt +80 mV ΔI density ([16]; Clt 10 μM, +80 mV): 430.6 ± 74.8 pA/pF | Clt −80 mV ΔI density ([16]; Clt 10 μM, −80 mV): −355.3 ± 55.5 pA/pF

Further lines, with some results ahead:

block of clotrimazole-evoked currents [1]: ineffective | block of pregnenolone sulphate-induced currents [1]: fully block | block of clotrimazole-activated currents [2]: only a partial block | block of CIM0216-induced currents ([4]; CIM0216 1 μM, ±80 mV): full block | block of CIM0216-induced currents [5]: full block | block of clotrimazole-induced currents [5]: only partially blocked
Compound: O=C(O)Cc1ccccc1Nc1c(Cl)cccc1Cl [diclofenac, Diclofenac]
block of clotrimazole-activated currents ([3]; Clt 10 μM): only a partial block

EC50 ([5]; read-out: EC50 of current activation, CIM0216, outwardly rectifying currents): 570 ± 50 nM
Compound: Cc1cc(NC(=O)C(c2ccccc2)N2CCCc3ccccc32)no1 (stereo not drawn) [CIM0216]
intracellular calcium response [6]: sizable increases in intracellular calcium | whole-cell current increase ([4]; CIM0216 1 μM, ±80 mV): robust increase in both inward and outward currents

block of clotrimazole-evoked currents [1]: ineffective | block of pregnenolone sulphate-induced currents [1]: fully block | block of clotrimazole-activated currents [2]: only a partial block | block of CIM0216-induced currents ([4]; CIM0216 1 μM, ±80 mV): full block | block of CIM0216-induced currents [5]: full block | block of clotrimazole-induced currents [5]: only partially blocked
Compound: CCC1(c2ccccc2)C(=O)NCNC1=O [primidone, Primidone]
block of clotrimazole-activated currents ([3]; Clt 10 μM): only a partial block
